The nature of data set [1]: Michaelis-Menten constant against mammalian malate dehydrogenase (MDH). In outline:
(§1)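 NAD is varied and the A340 increase from NADH formation is monitored (ε 6.22 mM-1 cm-1). Buffers differ by enzyme: ADH in 0.1 M phosphate, pH 8.0, with ethanol 1.2 mM; GDH in 0.1 M phosphate, pH 7.0, with 10 μM EDTA; LDH and MDH in 0.05 M Tris-HCl, pH 9.0. At least duplicate.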

Data set [2] deals with NC(=O)c1ccc[n+]([C@@H]2O[C@H](COP(=O)([O-])OP(=O)(O)OC[C@H]3O[C@@H](n4cnc5c(N)ncnc54)[C@H](O)[C@@H]3O)[C@@H](O)[C@H]2O)c1. The data set is described as follows: Michaelis-Menten constant against mammalian glutamate dehydrogenase (GDH). The method in brief: as §1
For data set [3] the test system is unchanged. The data set can be described thus: Michaelis-Menten constant against mammalian lactate dehydrogenase (LDH). The settings on record: Sus scrofa. The method in brief: as §1

In general, Km refers to the substrate concentration at which the rate is half of its maximum.

Chain of Glutamate dehydrogenase 1, mitochondrial (Bos taurus), P00366 (P00366 whole entry): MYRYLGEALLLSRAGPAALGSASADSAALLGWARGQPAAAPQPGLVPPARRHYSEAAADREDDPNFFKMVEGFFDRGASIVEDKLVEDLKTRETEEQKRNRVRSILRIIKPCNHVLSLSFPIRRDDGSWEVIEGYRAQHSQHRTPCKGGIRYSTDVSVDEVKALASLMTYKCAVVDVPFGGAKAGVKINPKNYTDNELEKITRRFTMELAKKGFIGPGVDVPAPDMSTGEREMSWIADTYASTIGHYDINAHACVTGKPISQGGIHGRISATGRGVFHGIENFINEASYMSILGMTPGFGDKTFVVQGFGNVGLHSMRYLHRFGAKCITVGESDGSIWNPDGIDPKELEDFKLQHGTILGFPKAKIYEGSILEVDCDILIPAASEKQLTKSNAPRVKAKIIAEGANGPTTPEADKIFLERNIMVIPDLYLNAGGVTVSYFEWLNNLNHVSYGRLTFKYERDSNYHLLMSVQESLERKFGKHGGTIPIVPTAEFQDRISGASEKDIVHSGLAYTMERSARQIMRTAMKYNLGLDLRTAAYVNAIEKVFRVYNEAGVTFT

In the case of `NC(=O)c1ccc[n+]([C@@H]2O[C@H](COP(=O)([O-])OP(=O)(O)OC[C@H]3O[C@@H](n4cnc5c(N)ncnc54)[C@H](O)[C@@H]3O)[C@@H](O)[C@H]2O)c1`, in data set [1], the Km amounted to 32 µM.

In the case of “Glutamate dehydrogenase 1, mitochondrial (Bos taurus), P00366”, the Km in data set [2] came to 30 µM.

Take “L-lactate dehydrogenase A chain (Homo sapiens) (from UniProt P00338)”: the Km in data set [3] is 141 µM.

(Values after ChEMBL document CHEMBL1127319, “CNAD: a potent and specific inhibitor of alcohol dehydrogenase” (J Med Chem, 1994).)
